ChEMBL document CHEMBL1139374, “Multivalent scaffolds for affinity maturation of small molecule cell surface binders and their application to prostate tumor targeting” (J Med Chem, 2009)
pKd: −log10 of the molar value. Calls of active or inactive are those of the source. The calls are words filed in the database; no cut-off is given here.

Assays:
[1] = target: T1, Glutamate carboxypeptidase 2 (Homo sapiens, UniProt Q04609); assay: Binding affinity to PSMA in human LNCaP cells assessed as cell surface binding in phosphate-buffered saline buffer; format: cell-based
Outline: (§1)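 Live-cell homologous competition; cells grown in RPMI 1640 with 10% FBS at 37°C and 5% CO2. Cells washed twice in ice-cold TBS pH 7.4, then held 20 min at 4°C with 0.02 MBq 99mTc-labeled tracer, with or without test compound, in TBS, PBS or 100% calf serum. Washed three times in TBS, gamma-counted, affinity taken from curve fit; mean ± S.D.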

[2] = target: T1, Glutamate carboxypeptidase 2; assay: Binding affinity to PSMA in human LNCaP cells assessed as cell surface binding in presence of 100% calf serum; format: cell-based; outline: as §1
[3] = target: T1, Glutamate carboxypeptidase 2; assay: Binding affinity to PSMA in human PC3 cells assessed as cell surface binding in phosphate-buffered saline buffer; format: cell-based; outline: as §1
[4] = target: T1, Glutamate carboxypeptidase 2; assay: Binding affinity to PSMA in human PC3 cells assessed as cell surface binding in Tris-buffered saline buffer; format: cell-based; conditions: for Activity: PC-3
Outline: (§2)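 Cells washed twice in ice-cold TBS pH 7.4, then held 20 min at 4°C with 0.02 MBq 99mTc-labeled tracer, with or without test compound, in TBS, PBS or 100% calf serum. Washed three times in TBS, gamma-counted, affinity taken from curve fit; mean ± S.D.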

[5] = target: T1, Glutamate carboxypeptidase 2; assay: Binding affinity to PSMA in human LNCaP cells assessed as cell surface binding in Tris-buffered saline buffer; format: cell-based; outline: as §2
[6] = target: T1, Glutamate carboxypeptidase 2; assay: Binding affinity to PSMA in living human LNCaP cells assessed as cell surface binding at 2 uM in presence of 100% calf serum by NIR fluorescence imaging; format: cell-based
Outline: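 Exponentially growing LNCaP cells at 75% confluence on glass coverslips, exposed to 2 μM compound in 0.2 mL 100% calf serum for 20 min at room temperature. Washed three times in serum, fixed in 2% paraformaldehyde 10 min, permeabilized with PBS-0.1% Tween-20 and mounted. Phase-contrast and NIR images taken on a four-channel NIR fluorescence microscope at identical exposure and normalization.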
Target sequence in this assay (Q04609 whole entry, looked up): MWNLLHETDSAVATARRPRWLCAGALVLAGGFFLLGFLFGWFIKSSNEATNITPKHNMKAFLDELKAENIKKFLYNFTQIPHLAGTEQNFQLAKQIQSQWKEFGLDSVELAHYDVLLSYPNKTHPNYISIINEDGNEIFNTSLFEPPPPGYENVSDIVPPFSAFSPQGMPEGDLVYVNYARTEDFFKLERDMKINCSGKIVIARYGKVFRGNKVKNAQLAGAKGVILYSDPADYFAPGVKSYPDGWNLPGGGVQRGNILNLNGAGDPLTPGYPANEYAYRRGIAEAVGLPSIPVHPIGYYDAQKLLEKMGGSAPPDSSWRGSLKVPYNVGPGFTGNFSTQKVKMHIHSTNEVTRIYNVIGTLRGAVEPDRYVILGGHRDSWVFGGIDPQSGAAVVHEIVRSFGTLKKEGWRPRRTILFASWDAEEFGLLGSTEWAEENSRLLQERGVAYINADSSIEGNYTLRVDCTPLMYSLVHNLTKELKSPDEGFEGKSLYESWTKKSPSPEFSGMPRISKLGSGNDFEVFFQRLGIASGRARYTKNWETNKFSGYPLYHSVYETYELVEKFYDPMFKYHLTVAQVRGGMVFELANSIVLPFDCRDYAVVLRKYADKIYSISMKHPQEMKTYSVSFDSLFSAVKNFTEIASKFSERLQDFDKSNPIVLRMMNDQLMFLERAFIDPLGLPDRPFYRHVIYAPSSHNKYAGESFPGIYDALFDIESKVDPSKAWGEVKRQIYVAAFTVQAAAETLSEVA

[7] = target: T1, Glutamate carboxypeptidase 2; assay: Binding affinity to PSMA in human PC3 cells assessed as cell surface binding in presence of 100% calf serum; format: cell-based, PC-3; outline: as §1
Target sequence in this assay (Q04609 whole entry): as the sequence (Q04609 whole entry, looked up) above

| Compound | Activity [2] | Activity [4] | Activity [5] | pKd [1] | pKd [5] | also measured |
| --- | --- | --- | --- | --- | --- | --- |
| CC1(C)C(/C=C/C2=C(Oc3ccc(S(=O)(=O)O)cc3)C(=C/C=C3/N(CCCCS(=O)(=O)O)c4ccc(S(=O)(=O)O)cc4C3(C)C)/CCC2)=[N+](CCCCCC(=O)N[C@@H](CCP(=O)(O)CC(CCC(=O)O)C(=O)O)C(=O)O)c2ccc(S(=O)(=O)[O-])cc21 (stereo partly specified) | inactive | – | – | – | – | Activity [1]: inactive |
| CC1(C)C(/C=C/C2=C(Oc3ccc(S(=O)(=O)O)cc3)C(=C/C=C3/N(CCCCS(=O)(=O)O)c4ccc(S(=O)(=O)O)cc4C3(C)C)/CCC2)=[N+](CCCCCC(=O)NCCCCCC(=O)NC23CC4(CCC=O)CC(CCC=O)(CC(CCC(=O)N[C@@H](CCP(=O)(O)CC(CCC(=O)O)C(=O)O)C(=O)O)(C4)C2)C3)c2ccc(S(=O)(=O)[O-])cc21 (stereo partly specified) | inactive | – | – | – | – | Activity [1]: inactive |
| NC12CC3(CCC(=O)O)CC(CCC(=O)O)(C1)CC(CCC(=O)O)(C2)C3 | – | inactive | inactive | – | – | Activity ([3]; PC-3): inactive; Activity [1]: inactive |
| CC1(C)C(/C=C/C2=C(Oc3ccc(S(=O)(=O)O)cc3)C(=C/C=C3/N(CCCCS(=O)(=O)O)c4ccc(S(=O)(=O)[O-])cc4C3(C)C)/CCC2)=[N+](CCCCCC(=O)NCCCCCC(=O)NC23CC4(CCC=O)CC(CCC(=O)N[C@@H](CCP(=O)(O)CC(CCC(=O)O)C(=O)O)C(=O)O)(CC(CCC(=O)N[C@@H](CCP(=O)(O)CC(CCC(=O)O)C(=O)O)C(=O)O)(C4)C2)C3)c2ccc(S(=O)(=O)O)cc21 (stereo partly specified) | – | – | – | 8.72 | 8.89 | pKd [2]: 8.77 |
| CC1(C)C(/C=C/C2=C(Oc3ccc(S(=O)(=O)[O-])cc3)C(=C/C=C3/Nc4ccccc4C3(C)C)/CCC2)=[N+](CCCCCC(=O)NC23CC4(CCC(=O)N[C@@H](CCP(=O)(O)CC(CCC(=O)O)C(=O)O)C(=O)O)CC(CCC(=O)N[C@@H](CCP(=O)(O)CC(CCC(=O)O)C(=O)O)C(=O)O)(CC(CCC(=O)N[C@@H](CCP(=O)(O)CC(CCC(=O)O)C(=O)O)C(=O)O)(C4)C2)C3)c2ccccc21 (stereo partly specified) | – | – | – | 9.52 | 9.70 | pKd [2]: 9.52; Activity [6]: 100% |
| N[C@@H](CCP(=O)(O)CC(CCC(=O)O)C(=O)O)C(=O)O (stereo partly specified) | inactive | – | – | – | 7.98 | Activity [1]: inactive |
| CC1(C)C(/C=C/C2=C(Oc3ccc(S(=O)(=O)O)cc3)C(=C/C=C3/N(CCCCS(=O)(=O)O)c4ccc(S(=O)(=O)O)cc4C3(C)C)/CCC2)=[N+](CCCCCC(=O)NCCCCCC(=O)NC23CC4(CCC(=O)O)CC(CCC(=O)O)(CC(CCC(=O)O)(C4)C2)C3)c2ccc(S(=O)(=O)[O-])cc21 | – | inactive | inactive | – | – | – |
| CC1(C)C(/C=C/C2=C(Oc3ccc(S(=O)(=O)[O-])cc3)C(=C/C=C3/N(CCCCS(=O)(=O)O)c4ccccc4C3(C)C)/CCC2)=[N+](CCCCCC(=O)O)c2ccccc21 | – | inactive | inactive | – | – | Activity [6]: 100% |
| CC(C)(C)OC(=O)NCCCCCC(=O)NC12CC3(CCC(=O)N[C@@H](CCP(=O)(O)CC(CCC(=O)O)C(=O)O)C(=O)O)CC(CCC(=O)N[C@@H](CCP(=O)(O)CC(CCC(=O)O)C(=O)O)C(=O)O)(CC(CCC(=O)N[C@@H](CCP(=O)(O)CC(CCC(=O)O)C(=O)O)C(=O)O)(C3)C1)C2 (stereo partly specified) | – | – | – | 9.30 | 9.40 | pKd [2]: 9.15 |
| CC1(C)C(/C=C/C2=C(Oc3ccc(S(=O)(=O)O)cc3)C(=C/C=C3/N(CCCCS(=O)(=O)O)c4ccc(S(=O)(=O)[O-])cc4C3(C)C)/CCC2)=[N+](CCCCCC(=O)NCCCCCC(=O)NC23CC4(CCC=O)CC(CCC=O)(CC(CCC(=O)N[C@@H](CCP(=O)(O)CC(CCC(=O)O)C(=O)O)C(=O)O)(C4)C2)C3)c2ccc(S(=O)(=O)O)cc21 (stereo partly specified) | – | – | – | – | 8.27 | – |
| CC1(C)C(/C=C/C2=C(Oc3ccc(S(=O)(=O)[O-])cc3)C(=C/C=C3\N(CCCCS(=O)(=O)O)c4ccccc4C3(C)C)/CCC2)=[N+](CCCCCC(=O)NC23CC4(CCC(=O)O)CC(CCC(=O)O)(CC(CCC(=O)O)(C4)C2)C3)c2ccccc21 | – | inactive | inactive | – | – | – |
| CC(C)(C)OC(=O)NC12CC3(CCC(=O)N[C@@H](CCP(=O)(O)CC(CCC(=O)O)C(=O)O)C(=O)O)CC(CCC(=O)N[C@@H](CCP(=O)(O)CC(CCC(=O)O)C(=O)O)C(=O)O)(CC(CCC(=O)N[C@@H](CCP(=O)(O)CC(CCC(=O)O)C(=O)O)C(=O)O)(C3)C1)C2 (stereo partly specified) | 0.9 nM | – | – | 9.10 | 9.22 | pKd [7]: 9.22; pKd [3]: 9.52; pKd [4]: 9.70 |
| CC1(C)C(/C=C/C2=C(Oc3ccc(S(=O)(=O)O)cc3)C(=C/C=C3/N(CCCCS(=O)(=O)O)c4ccc(S(=O)(=O)O)cc4C3(C)C)/CCC2)=[N+](CCCCCC(=O)NCCCCCC(=O)NC23CC4(CCC(=O)N[C@@H](CCP(=O)(O)CC(CCC(=O)O)C(=O)O)C(=O)O)CC(CCC(=O)N[C@@H](CCP(=O)(O)CC(CCC(=O)O)C(=O)O)C(=O)O)(CC(CCC(=O)N[C@@H](CCP(=O)(O)CC(CCC(=O)O)C(=O)O)C(=O)O)(C4)C2)C3)c2ccc(S(=O)(=O)[O-])cc21 (stereo partly specified) | 0.4 nM | – | – | 9.30 | 9.30 | – |
| CC1(C)C(/C=C/C2=C(Oc3ccc(S(=O)(=O)O)cc3)C(=C/C=C3/N(CCCCS(=O)(=O)O)c4ccc(S(=O)(=O)O)cc4C3(C)C)/CCC2)=[N+](CCCCCC(=O)O)c2ccc(S(=O)(=O)[O-])cc21 | – | inactive | inactive | – | – | – |
| CC1(C)C(C=CC2=C(Oc3ccc(S(=O)(=O)O)cc3)/C(=C/C=C3/N(CCCCCC(=O)N[C@@H](CCP(=O)(O)CC(CCC(=O)O)C(=O)O)C(=O)O)c4ccc(S(=O)(=O)[O-])cc4C3(C)C)CCC2)=[N+](CCCCS(=O)(=O)O)c2ccc(S(=O)(=O)O)cc21 (stereo partly specified) | – | – | – | – | 8.44 | – |
